Screening results deposited in PubChem BioAssay by Broad Institute.
SR-BI DiI inh – inhibitors of SR-BI mediated HDL lipid uptake, primary screen, ldlA[mSR-BI] cells, fluorescence, single point; AID 488896, 2010; Scavenger receptor class B member 1 (Mus musculus), Q61009; inhibition, % at 12.5 µM; ldlA[mSR-BI] CHO cells, DiI-HDL uptake fluorescence, 3 h; 0.96% of 320,000 active;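 active = mean replicate inhibition of at least 70% and a set share of replicates each scoring 70 or more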
Dyrk1A ADPGlo – rat Dyrk1A kinase inhibitors, primary screen, biochemical, single point, plate reader. Dual specificity tyrosine-phosphorylation-regulated kinase 1A (Rattus norvegicus), Q63470. ADP-Glo luminescence, NFATc1 peptide. inhibition, % at 12.5 µM. 0.43% of 310,000 active. AID 504441, 2011
CDK5 p35 inh – inhibitors of human CDK5/p35 kinase, primary screen, biochemical, single concentration; Cyclin-dependent kinase 5 (Homo sapiens) + Cyclin-dependent kinase 5 activator 1 (Homo …; Recombinant CDK5/p35, ADP-Glo luminescence, 60 min; inhibition, % at 10 µM; 0.01% of 330,000 active; AID 488839, 2010;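 active = highest replicate inhibition of at least 50% and at least 75% of replicates reaching 50%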
dFosB activator – activators of delta FosB homodimer, primary screen, biochemical, fluorescence polarization, TAMRA-CDK5 oligo, single point; purified delta FosB; percent of positive-control signal above neutral wells; Protein FosB (Mus musculus), P13346; activation, % at 25 µM; 0.99% of 340,000 active; AID 493131, 2011;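 active = mean activation above about 17%, with every replicate also reaching it, limit read from the data, passing the limit was not always enough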
NSD2 inh – NSD2 histone methyltransferase inhibitors, primary screen, biochemical, AlphaScreen, single concentration, set 2; Histone-lysine N-methyltransferase NSD2 (Homo sapiens), O96028; NSD2 peptide methylation, 120 min; inhibition, % at 12.5 µM; 0.54% of 310,000 active; AID 743445, 2014
SR-BI uptake up – activators of SR-BI mediated DiI-HDL uptake, primary screen, ldlA[mSR-BI] CHO cells, DiI fluorescence. 0.096% of 320,000 active. AID 504775, 2011. 3 h; 100 = double the neutral-control signal. activation, % at 12.5 µM;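 active = mean replicate activation of at least 60% and every replicate at or above 60%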
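Test system: SR-BI-overexpressing, LDLR-lacking CHO cells. Measured by: DiI fluorescence, bottom read. Medium: Ham's F12 with 0.5% BSA, HEPES 25 mM, pH 7.4. Timing: 3 h uptake period with compound, 37 °C.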
Large screens that a line does not name were inactive. Most compounds without a hit are left out; they make up all but 2.5% or so of the library. Rule as the data show it, unless noted: active = inhibition above about 50%; inactive = the rest.

COc1ccc(-c2cc(C(=O)OCC(=O)NC3CC3)c3ccccc3n2)cc1OC	SR-BI DiI inh 72
COc1ccccc1Nc1nc(-c2ccc3c(c2)NC(=O)CO3)cs1	SR-BI DiI inh 78
COc1c(/C=C2\SC(=Nc3ccccc3Cl)NC2=O)cccc1[N+](=O)[O-]	Dyrk1A ADPGlo 53
Cc1nnc(NC(=O)CSc2nnc3c(n2)[nH]c2ccc(Br)cc23)s1	dFosB activator 153 (no result: SR-BI DiI inh, SR-BI uptake up)
COCCn1cnnc1SCC(=O)Nc1ccc(N2CCCCC2)cc1	none (no result: Dyrk1A ADPGlo)
Cc1cccc(C)c1NC(=O)Cn1nnc(C(=O)Nc2ccc(F)cc2F)c1N	dFosB activator 46
OC(CNCCc1ccc(Cl)cc1)COc1ccc2ccccc2c1 (centres undefined)	none
CCOc1ccccc1C(=O)Oc1ccc2ccc(O)cc2c1	none (no result: SR-BI DiI inh, Dyrk1A ADPGlo, CDK5 p35 inh, dFosB activator, SR-BI uptake up)
CC1CCC(C(C)C)C(OC(=O)C2=C3c4ccccc4S(=O)(=O)N3CC2)C1 (centres undefined)	SR-BI DiI inh 71
Cc1ccc(NC(=O)Cn2c(=O)c3cccn3c3ccccc32)cc1	none
COc1ccc(N2CCN(c3nc4c(c(=O)n(C)c(=O)n4C)n3CCCc3ccccc3)CC2)cc1	SR-BI uptake up 373 (no result: NSD2 inh)
c1ccc(N2CCN(c3nc(NCc4ccco4)c4ccccc4n3)CC2)cc1	dFosB activator 45
CCN(CC)c1ccc(/C=N/Nc2nc3ccccc3[nH]2)c(O)c1	SR-BI DiI inh 114, dFosB activator 32
OC(CCc1ccncc1)COc1ccccc1 (centres undefined)	none (no result: NSD2 inh)
Cc1cc2c(s1)c1cnn(Cc3cc(F)c(F)cc3F)c(=O)c1n2C	none (no result: SR-BI DiI inh, Dyrk1A ADPGlo, CDK5 p35 inh, dFosB activator, SR-BI uptake up)
CCCOc1cc(N(CC)CC)ccc1/C=C(/C#N)c1nc2ccc(C)cc2[nH]1	SR-BI DiI inh 89 (no result: NSD2 inh)
COc1cc(OC)c(/C=N/NC(=O)c2ccncc2)cc1Br	none
COc1ccc(C(C)=O)cc1COC(=O)c1ccc(C)c(S(=O)(=O)N2CCOCC2)c1	SR-BI DiI inh 70 (no result: NSD2 inh)
C#CCOCCOCCOCCNc1nc(N2CCN(C(=O)[C@H](CCCCN)n3cc([C@@H](N)C(C)CC)nn3)CC2)nc(N2CCN(C(=O)[C@H](Cc3cc4ccccc4[nH]3)n3cc([C@@H](N)C(C)CC)nn3)CC2)n1 (some centres undefined)	dFosB activator 63 (no result: Dyrk1A ADPGlo, NSD2 inh)
O=C(Nc1ccc(S(=O)(=O)NC2=NCCCCC2)cc1)c1ccc(Cl)c([N+](=O)[O-])c1	none
N#C/C(=C/c1ccc(-c2ccc([N+](=O)[O-])cc2)o1)C(=O)Nc1nc(-c2cccs2)cs1	SR-BI DiI inh 87.6
CCc1c(C(=O)Nc2cc(C)cc(C)c2)[nH]c(C)c1C(C)=O	SR-BI DiI inh 77
Cn1c(SC2CCCC2)nnc1-c1ccco1	none (no result: SR-BI DiI inh, Dyrk1A ADPGlo, CDK5 p35 inh, dFosB activator, SR-BI uptake up)
COc1ccc(NC(=O)CS(=O)CC(=O)NC2CCCc3ccccc32)cc1 (centres undefined)	none
CCN(CC)S(=O)(=O)c1ccc(N2CCOCC2)c(NC(=O)c2cccc3c(=O)c(C)c(-c4ccccc4)oc23)c1	none (no result: NSD2 inh)
COc1ccc(C)cc1Nc1nc(N)c2cc(OC)c(OC)cc2n1	dFosB activator 48
CC(C)[C@H](NS(=O)(=O)c1cccc(C(F)(F)F)c1)C(=O)OCC(N)=O	none
